# Test results published in the M2OR odorant receptor database.
# Molecular target: T1, OR2M4 (Homo sapiens) (UniProt Q96R27)
# T1 sequence (whole entry): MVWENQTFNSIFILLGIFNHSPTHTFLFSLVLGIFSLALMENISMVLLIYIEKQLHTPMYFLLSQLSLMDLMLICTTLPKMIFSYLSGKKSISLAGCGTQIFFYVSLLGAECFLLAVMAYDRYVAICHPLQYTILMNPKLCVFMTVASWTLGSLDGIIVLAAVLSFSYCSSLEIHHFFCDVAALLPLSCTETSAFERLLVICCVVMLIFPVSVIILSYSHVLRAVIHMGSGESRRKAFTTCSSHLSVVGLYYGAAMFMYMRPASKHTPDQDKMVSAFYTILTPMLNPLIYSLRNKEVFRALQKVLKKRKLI
# Conditions: stereoisomer not certain
# How it was run: (§1)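 Transient luciferase assays in mammalian cell lines were common, though methods varied by source. The values come from published papers and their supplementary material, with extra details from the original authors when needed. Responsive refers to a measured signal the original authors judged statistically different from baseline, and non-responsive (inactive) to the remainder.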
# 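Also: active if original authors judged signal statistically different from baseline.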
row,SMILES,odorant receptor agonist call
1,CC(CO)CS (stereo not drawn),inactive
2,CCC1OC(=O)C(O)=C1C (stereo not drawn),inactive
3,CC1=NC(C)C(C)S1 (stereo not drawn),inactive
4,C=CCOC(=O)COCCC(C)C,inactive
5,CCCCC1CCC(=O)O1 (stereo not drawn),inactive
6,C=CC(C)(CCC=C(C)C)OC(C)=O (stereo not drawn),inactive
7,CCCCCC(=O)C(C)C(C)=O (stereo not drawn),inactive
8,CC(C)=CCCC(C)CC=O (stereo not drawn),inactive
9,CC1=C(O)C(=O)C(C)O1 (stereo not drawn),inactive
10,CCCCCC1C(=O)CCC1CC(=O)OC (stereo not drawn),inactive
11,CC(CC=O)c1ccc(C(C)(C)C)cc1 (stereo not drawn),inactive
12,CC1CC(C)(c2ccccc2)CO1 (stereo not drawn),inactive
13,CCC=C(C)C(O)CCCCC (stereo not drawn),inactive
14,CC(C)CCCC(C)(C)O,inactive
15,CC(C)(C)C1CCCCC1OCCCCO (stereo not drawn),inactive
16,Cc1occc(=O)c1OC(=O)C(C)C,inactive
17,Cc1cnc(C)c(C)n1,inactive
18,COc1ccc(C)cc1,active
19,CC(=O)OCc1ccccc1,inactive

row,SMILES,odorant receptor agonist call
1,CCCC(S)CCOC(C)=O (stereo not drawn),inactive
2,CC(=O)C=CC1=C(C)CCCC1(C)C,inactive
3,CC(C)=CCCC(C)=CCO,inactive
4,CCc1ccc(CC(C)(C)C=O)cc1,inactive
5,CC=CC(=O)C1C(C)=CCCC1(C)C (stereo not drawn),active
6,CCC(S)C(C)CO (stereo not drawn),inactive
7,CCCCCC1COCCC1OC(C)=O (stereo not drawn),inactive
8,CC1=CCC2CC1C2(C)C (stereo not drawn),inactive
9,CCCCCC(S)C(C)CO (stereo not drawn),inactive
10,OCc1ccccc1,inactive
11,Cc1ccc(C(C)C)cc1O,inactive
12,CCCCC(S)C(C)CO (stereo not drawn),inactive
13,CCCC(C)C(=O)OCC (stereo not drawn),inactive
14,CCCCCCC=CCCC=O,inactive
15,CC1=C(O)C(=O)OC1C (stereo not drawn),inactive
16,CCC1OC(C)=C(O)C1=O (stereo not drawn),inactive
17,CCC(=O)C=CC1C(C)=CCCC1(C)C (stereo not drawn),inactive
18,COC1CC2CC1C1CC(C=O)CC21 (stereo not drawn),inactive
19,CCCCCCCCC(OC(C)=O)OC(C)=O,inactive

# Molecular target: T2, OR2M5 (Homo sapiens) (UniProt A3KFT3)
# T2 sequence (whole entry): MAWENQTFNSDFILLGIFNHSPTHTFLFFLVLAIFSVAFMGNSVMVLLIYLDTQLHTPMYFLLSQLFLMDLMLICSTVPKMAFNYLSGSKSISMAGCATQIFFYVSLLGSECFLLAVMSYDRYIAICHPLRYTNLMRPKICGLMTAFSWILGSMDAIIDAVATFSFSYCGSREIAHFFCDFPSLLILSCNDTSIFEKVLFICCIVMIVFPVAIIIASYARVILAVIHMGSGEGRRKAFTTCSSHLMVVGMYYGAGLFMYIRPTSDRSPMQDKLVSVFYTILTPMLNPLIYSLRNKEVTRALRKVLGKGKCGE
# Conditions: stereoisomer not certain
# How it was run: as §1
row,SMILES,odorant receptor agonist call
1,CC(CO)CS (stereo not drawn),inactive
2,CC(=O)c1c(C)c([N+](=O)[O-])c(C(C)(C)C)c([N+](=O)[O-])c1C,inactive
3,CCC1OC(=O)C(O)=C1C (stereo not drawn),inactive
4,CC1=NC(C)C(C)S1 (stereo not drawn),inactive
5,CCCCCC(=O)C(C)C(C)=O (stereo not drawn),inactive
6,CC1=C(O)C(=O)C(C)O1 (stereo not drawn),inactive
7,CC1CCCCCCCCCCCCC(=O)C1 (stereo not drawn),inactive
8,Cc1cnc(C)c(C)n1,inactive
9,CCCC(S)CCOC(C)=O (stereo not drawn),inactive
10,CCC(S)C(C)CO (stereo not drawn),inactive
11,CCCCCC(S)C(C)CO (stereo not drawn),inactive
12,CCCCC(S)C(C)CO (stereo not drawn),inactive
13,CCCCCCC=CCCC=O,inactive
14,CC1=C(O)C(=O)OC1C (stereo not drawn),inactive
15,CCC1OC(C)=C(O)C1=O (stereo not drawn),inactive
